Data taken from ChEMBL document CHEMBL4138201, “Synthesis and biological evaluation of sulfur-containing shikonin oxime derivatives as potential antineoplastic agents” (Eur J Med Chem, 2018).

Tests used:
[1] = Cytotoxicity against human HSF cells after 48 hrs by MTT assay; format: cell-based
Outline: (§1)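 MTT colorimetric assay. Shikonin and 5-fluorouracil served as reference agents. IC₅₀ obtained by linear regression of each compound's concentration–response curve.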

HCT-15 = test: Cytotoxicity against human HCT15 cells after 48 hrs by MTT assay; format: functional, cell-based; details: HCT-15, 48 h; outline: as §1
MGC-803 = test: Cytotoxicity against human MGC803 cells after 48 hrs by MTT assay; format: functional, cell-based; details: MGC-803, 48 h; outline: as §1
MCF7 = test: Cytotoxicity against human MCF7 cells after 48 hrs by MTT assay; format: functional, cell-based; details: MCF7, 48 h; outline: as §1
Bel-7402 = test: Cytotoxicity against human Bel7402 cells after 48 hrs by MTT assay; format: functional, cell-based; details: Bel-7402, 48 h; outline: as §1

Row | Structure (SMILES) | IC50 [1] [µM] | IC50 (HCT-15) [µM] | IC50 (MGC-803) [µM] | IC50 (MCF7) [µM] | IC50 (Bel-7402) [µM]
1 | COc1cc(C(CC=C(C)C)SC(=O)c2cccnc2)c(OC)c2c1/C(=N/O)C=C/C2=N\O (stereo not given) | > 50 | 3.45 | 7.56 | 37.5 | 10.2
2 | COc1ccc(C(=O)S[C@@H](CC=C(C)C)c2cc(OC)c3c(c2OC)/C(=N/O)C=C/C3=N\O)cc1OC | > 50 | 0.38 | 1.12 | 15.2 | 0.85
3 | COc1cc(C(CC=C(C)C)SC(=O)c2ccc(F)cc2)c(OC)c2c1/C(=N/O)C=C/C2=N\O (stereo not given) | > 50 | 0.7 | 1.28 | 20.5 | 0.89
4 | COc1cc(C(CC=C(C)C)SCC=C(C)C)c(OC)c2c1/C(=N/O)C=C/C2=N\O (stereo not given) | > 50 | 3.8 | 7.05 | 33.7 | 12.6
5 | COc1cc(C(CC=C(C)C)SC(=O)C=C(C)C)c(OC)c2c1/C(=N/O)C=C/C2=N\O (stereo not given) | > 50 | 1.56 | 3.96 | 29.9 | 4.53
6 | CCCCSC(CC=C(C)C)c1cc(OC)c2c(c1OC)/C(=N/O)C=C/C2=N\O (stereo not given) | > 50 | 4.37 | 9.32 | 36 | 12.6
7 | CCCCCCCCCSC(CC=C(C)C)c1cc(OC)c2c(c1OC)/C(=N/O)C=C/C2=N\O (stereo not given) | > 50 | 4.09 | 9.86 | 37.8 | 13.8
8 | CCSC(CC=C(C)C)c1cc(OC)c2c(c1OC)/C(=N/O)C=C/C2=N\O (stereo not given) | > 50 | 7.15 | 12.5 | 44.2 | 20.1
9 | COc1cc(C(CC=C(C)C)SC(=O)c2ccncc2)c(OC)c2c1/C(=N/O)C=C/C2=N\O (stereo not given) | > 50 | 7.32 | 19.4 | > 50 | 26.8
10 | CCCCCC(=O)SC(CC=C(C)C)c1cc(OC)c2c(c1OC)/C(=N/O)C=C/C2=N\O (stereo not given) | > 50 | 7.21 | 16.9 | 45.7 | 22.4
11 | COc1cc(C(CC=C(C)C)SC/C=C(\C)CC/C=C(\C)CCC=C(C)C)c(OC)c2c1/C(=N/O)C=C/C2=N\O (stereo not given) | > 50 | 5.96 | 9.98 | 37.4 | 14.7
12 | COc1cc(C(CC=C(C)C)SC(=O)c2ccco2)c(OC)c2c1/C(=N/O)C=C/C2=N\O (stereo not given) | > 50 | 1.98 | 5.01 | 28.3 | 7.3
13 | COc1cc(C(CC=C(C)C)SC(=O)c2cccc(Cl)c2)c(OC)c2c1/C(=N/O)C=C/C2=N\O (stereo not given) | > 50 | 2.64 | 8.73 | 42.9 | 12.1
14 | CC(C)=CC[C@@H](O)C1=CC(=O)c2c(O)ccc(O)c2C1=O [SHIKONIN] | 1.25 | 0.86 | 1.51 | 2.4 | 1.24
15 | CCC(=O)SC(CC=C(C)C)c1cc(OC)c2c(c1OC)/C(=N/O)C=C/C2=N\O (stereo not given) | > 50 | 1.35 | 3.06 | 26.1 | 2.73
16 | COc1cc(C(=O)S[C@@H](CC=C(C)C)c2cc(OC)c3c(c2OC)/C(=N/O)C=C/C3=N\O)cc(OC)c1OC | > 50 | 0.34 | 0.97 | 11.8 | 0.63
17 | COc1cc(C(=O)S[C@H](CC=C(C)C)c2cc(OC)c3c(c2OC)/C(=N/O)C=C/C3=N\O)cc(OC)c1OC | > 50 | 0.57 | 1.18 | 12.8 | 0.97
18 | COc1cc(C(CC=C(C)C)SC(=O)c2ccccc2)c(OC)c2c1/C(=N/O)C=C/C2=N\O (stereo not given) | > 50 | 0.63 | 1.28 | 17.4 | 1.2
19 | O=c1[nH]cc(F)c(=O)[nH]1 [FLUOROURACIL] | > 50 | 7.53 | > 50 | 29 | 20.9
